ChEMBL document CHEMBL1140108, “In vivo positron emission tomography (PET) imaging with an alphavbeta6 specific peptide radiolabeled using 18F-"click" chemistry: evaluation and comparison with the corresponding 4-[18F]fluorobenzoyl- and 2-[18F]fluoropropionyl-peptides” (J Med Chem, 2008)

Legend:
Conditions in all cases: in vivo
Urinary bladder = test: Biodistribution in bladder of athymic nu/nu mouse bearing human alphavbeta6 expressing DX3purobeta6 cells at 15 to 30 uCi, iv after 1 hr; assay type: ADME, organism-based
Summary of the method: (§1)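 Male athymic nu/nu mice carried s.c. xenografts on opposite shoulder flanks: 3 × 10^6 DX3puro or DX3puroβ6 cells in serum-free DMEM, integrin expression checked by flow cytometry beforehand, used 2-5 weeks later. [18F]-peptide (approx. 15-30 μCi) in isotonic solution given i.v. via tail-vein catheter under 3% isoflurane. 1 h conscious uptake, then sacrificed and dissected (n = 3 per tracer). Organs γ-counted, decay-corrected, reported as % ID/g.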

[1] = Biodistribution in human alphavbeta6 expressing DX3purobeta6 cells bearing athymic nu/nu mouse at 15 to 30 uCi, iv after 1 hr; assay type: ADME, organism-based; summary of the method: as §1
Liver = test: Biodistribution in liver of athymic nu/nu mouse bearing human alphavbeta6 expressing DX3purobeta6 cells at 15 to 30 uCi, iv after 1 hr; assay type: ADME, organism-based; summary of the method: as §1
Pancreas = test: Biodistribution in pancreas of athymic nu/nu mouse bearing human alphavbeta6 expressing DX3purobeta6 cells at 15 to 30 uCi, iv after 1 hr; assay type: ADME, organism-based; summary of the method: as §1
Spleen = test: Biodistribution in spleen of athymic nu/nu mouse bearing human alphavbeta6 expressing DX3purobeta6 cells at 15 to 30 uCi, iv after 1 hr; assay type: ADME, organism-based; summary of the method: as §1
[2] = Biodistribution in human alphavbeta6 deficient DX3puro cells bearing athymic nu/nu mouse at 15 to 30 uCi, iv after 1 hr; assay type: ADME, organism-based; summary of the method: as §1
[3] = Biodistribution ratio of human alphavbeta6 expressing DX3purobeta6 cells bearing athymic nu/nu mouse to blood of athymic nu/nu mouse bearing human alphavbeta6 expressing DX3purobeta6 cells at 15 to 30 uCi, iv after 1 hr; assay type: ADME, organism-based
Summary of the method: (§2)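 Tumour ratios were taken from 1 h biodistribution in male nu/nu mice bearing DX3puro and DX3puroβ6 s.c. shoulder xenografts (3 × 10^6 cells). Dosing was approx. 15-30 μCi [18F]-peptide i.v. by tail-vein catheter under isoflurane, with conscious uptake. Tissues were γ-counted as decay-corrected % ID/g (n = 3 per tracer), and the ratio was formed from these values.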

Muscle tissue = test: Biodistribution in muscle of athymic nu/nu mouse bearing human alphavbeta6 expressing DX3purobeta6 cells at 15 to 30 uCi, iv after 1 hr; assay type: ADME, organism-based; summary of the method: as §1
Bone = test: Biodistribution in bone of athymic nu/nu mouse bearing human alphavbeta6 expressing DX3purobeta6 cells at 15 to 30 uCi, iv after 1 hr; assay type: ADME, organism-based, Bone element; summary of the method: as §1
[4] = Biodistribution ratio of human alphavbeta6 expressing DX3purobeta6 cells to human alphavbeta6 deficient DX3puro cells bearing athymic nu/nu mouse at 15 to 30 uCi, iv after 1 hr; assay type: ADME, organism-based; summary of the method: as §2
Stomach = test: Biodistribution in stomach of athymic nu/nu mouse bearing human alphavbeta6 expressing DX3purobeta6 cells at 15 to 30 uCi, iv after 1 hr; assay type: ADME, organism-based; summary of the method: as §1
Kidney = test: Biodistribution in kidney of athymic nu/nu mouse bearing human alphavbeta6 expressing DX3purobeta6 cells at 15 to 30 uCi, iv after 1 hr; assay type: ADME, organism-based; summary of the method: as §1
Blood = test: Biodistribution in blood of athymic nu/nu mouse bearing human alphavbeta6 expressing DX3purobeta6 cells at 15 to 30 uCi, iv after 1 hr; assay type: ADME, organism-based; summary of the method: as §1
Lung = test: Biodistribution in lung of athymic nu/nu mouse bearing human alphavbeta6 expressing DX3purobeta6 cells at 15 to 30 uCi, iv after 1 hr; assay type: ADME, organism-based; summary of the method: as §1
[5] = Biodistribution in gall bladder of athymic nu/nu mouse bearing human alphavbeta6 expressing DX3purobeta6 cells at 15 to 30 uCi, iv after 1 hr; assay type: ADME, organism-based; summary of the method: as §1
Brain = test: Biodistribution in brain of athymic nu/nu mouse bearing human alphavbeta6 expressing DX3purobeta6 cells at 15 to 30 uCi, iv after 1 hr; assay type: ADME, organism-based; summary of the method: as §1
Heart = test: Biodistribution in heart of athymic nu/nu mouse bearing human alphavbeta6 expressing DX3purobeta6 cells at 15 to 30 uCi, iv after 1 hr; assay type: ADME, organism-based; summary of the method: as §1
[6] = Biodistribution in urine of athymic nu/nu mouse bearing human alphavbeta6 expressing DX3purobeta6 cells at 15 to 30 uCi, iv after 1 hr; assay type: ADME, organism-based; summary of the method: as §1

Row | Drug uptake (Urinary bladder) | Drug uptake [1] | Drug uptake (Liver) | Drug uptake (Pancreas) | Drug uptake (Spleen) | Drug uptake [2] | Ratio [3] | Drug uptake (Muscle tissue) | Drug uptake (Bone) | Ratio [4] | Drug uptake (Stomach) | Drug uptake (Kidney) | Drug uptake (Blood) | Drug uptake (Lung) | Drug uptake [5] | Drug uptake (Brain) | Drug uptake (Heart) | Drug uptake [6] | Compound
1 | 8.25 % ID/g | 0.66 % ID/g | 0.63 % ID/g | 0.23 % ID/g | 0.07 % ID/g | 0.21 % ID/g | 2.5 | 0.56 % ID/g | 0.29 % ID/g | 3.1 | 1.33 % ID/g | 3.56 % ID/g | 0.27 % ID/g | 1.39 % ID/g | 15.05 % ID/g | 0.02 % ID/g | 0.31 % ID/g |  | CC(C)C[C@H](NC(=O)[C@H](CC(=O)O)NC(=O)CNC(=O)[C@H](CCCNC(=N)N)NC(=O)[C@H](CC(C)C)NC(=O)[C@H](CC(N)=O)NC(=O)[C@@H]1CCCN1C(=O)[C@@H](NC(=O)[C@H](C)NC(=O)[C@H](CC(N)=O)NC(=O)c1ccc([18F])cc1)C(C)C)C(=O)N[C@@H](CCC(N)=O)C(=O)N[C@H](C(=O)N[C@@H](CC(C)C)C(=O)N[C@@H](C)C(=O)N[C@@H](CCC(N)=O)C(=O)N[C@@H](CCCCN)C(=O)N[C@H](C(=O)N[C@@H](C)C(=O)N[C@@H](CCCNC(=N)N)C(=O)N[C@H](C(N)=O)[C@@H](C)O)C(C)C)C(C)C [[18F]-FBA-A20FMDV2]
2 | 6.24 % ID/g | 1.01 % ID/g | 1.12 % ID/g | 0.3 % ID/g | 0.13 % ID/g | 0.31 % ID/g | 2.3 | 1.01 % ID/g | 0.39 % ID/g | 3.3 | 0.97 % ID/g | 9.5 % ID/g | 0.43 % ID/g | 1.83 % ID/g | 4.72 % ID/g | 0.05 % ID/g | 0.47 % ID/g | 501 % ID/g | CC(C)C[C@H](NC(=O)[C@H](CC(=O)O)NC(=O)CNC(=O)[C@H](CCCNC(=N)N)NC(=O)[C@H](CC(C)C)NC(=O)[C@H](CC(N)=O)NC(=O)[C@@H]1CCCN1C(=O)[C@@H](NC(=O)[C@H](C)NC(=O)[C@H](CC(N)=O)NC(=O)CCn1cc(CCC[18F])nn1)C(C)C)C(=O)N[C@@H](CCC(N)=O)C(=O)N[C@H](C(=O)N[C@@H](CC(C)C)C(=O)N[C@@H](C)C(=O)N[C@@H](CCC(N)=O)C(=O)N[C@@H](CCCCN)C(=O)N[C@H](C(=O)N[C@@H](C)C(=O)N[C@@H](CCCNC(=N)N)C(=O)N[C@H](C(N)=O)[C@@H](C)O)C(C)C)C(C)C
3 | 5.3 % ID/g | 1.18 % ID/g | 0.51 % ID/g | 0.39 % ID/g | 0.32 % ID/g | 0.61 % ID/g | 1.8 | 0.82 % ID/g | 0.38 % ID/g | 1.9 | 3.61 % ID/g | 4.87 % ID/g | 0.64 % ID/g | 2.06 % ID/g | 2.13 % ID/g | 0.28 % ID/g | 0.62 % ID/g | 311 % ID/g | CC(C)C[C@H](NC(=O)[C@H](CC(=O)O)NC(=O)CNC(=O)[C@H](CCCNC(=N)N)NC(=O)[C@H](CC(C)C)NC(=O)[C@H](CC(N)=O)NC(=O)[C@@H]1CCCN1C(=O)[C@@H](NC(=O)[C@H](C)NC(=O)[C@H](CC(N)=O)NC(=O)C(C)[18F])C(C)C)C(=O)N[C@@H](CCC(N)=O)C(=O)N[C@H](C(=O)N[C@@H](CC(C)C)C(=O)N[C@@H](C)C(=O)N[C@@H](CCC(N)=O)C(=O)N[C@@H](CCCCN)C(=O)N[C@H](C(=O)N[C@@H](C)C(=O)N[C@@H](CCCNC(=N)N)C(=O)N[C@H](C(N)=O)[C@@H](C)O)C(C)C)C(C)C (stereo partly drawn)
